Measured values reported in ChEMBL document CHEMBL3351694, “Synthesis and SAR studies of benzyl ether derivatives as potent orally active S1P₁ agonists” (Bioorg Med Chem, 2014).

Key:
Rattus norvegicus [1] = experiment: Induction of lymphopenia in Lewis rat assessed as reduction in lymphocyte numbers at 0.1 mg/kg, po after 4 hrs by automatic hemacytometry relative to untreated control; assay type: functional; set-up: scale not given: the % may be the effect or the level left
Procedure, shortened: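 Male Lewis rats, 5 weeks old, 5 per group, given saline vehicle or 0.1 mg/kg compound orally. EDTA blood drawn before and 4 h after dosing. Lymphocytes counted by automatic hemacytometer; untreated rats also counted.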

Rattus norvegicus [2] = experiment: Immunosuppressive activity in Lewis rat injected with WKAH/Hkm rat spleen cells assessed as inhibition of host versus graft reaction by measuring popliteal lymph nodes weight dosed orally at 5 mL/kg once daily for 4 successive days starting on day of spleen cell injection; assay type: functional; settings: po, read-out: ID50 (the source's name)
Procedure, shortened: (§1)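 Lewis rats received 1×10^7 WKAH/Hkm splenocytes intracutaneously into both hind footpads. Syngeneic controls received Lewis splenocytes. Compound suspended in 0.5% tragacanth, given orally at 5 mL/kg once daily for 4 days from the day of cell injection; 5 rats/group. Popliteal lymph node weight gain measured relative to allogeneic control. ID50 by least squares from at least three doses.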

[3] = Half life in Lewis rat at 1 mg/kg, po; assay type: ADME, organism-based; set-up: dose 1 mg/kg, route oral; settings: in vivo
Procedure, shortened: (§2)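 Single oral dose of 1.0 mg/kg parent compound in rats, n = 2 or 3. Plasma levels measured for parent and its phosphate. Cmax, AUC0-48 and T1/2 derived from plasma concentration. Half-life of phosphate taken from plasma phosphate level after dosing at 1.0 mg/kg p.o., n = 2.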

[4] = Metabolic stability in rat hepatic microsomes assessed as parent compound remaining after 30 mins at 37 degC; assay type: ADME, microsome; settings: liver microsomes
Procedure, shortened: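 Compound incubated with rat hepatic microsomes for 30 min at 37 °C; percentage of compound remaining reported.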

[5] = biological target: Sphingosine 1-phosphate receptor 1 (Homo sapiens, UniProt P21453); experiment: Agonist activity at human S1P1 receptor expressed in CHOK1 cell membranes by [35S]GTPgammaS binding assay; assay type: functional, CHO-K1
Procedure, shortened: (§3)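 Membranes of CHO-K1 cells transfected with human S1P1 or S1P3. Phosphorylated compounds tested. Buffer: 50 mM HEPES pH 7.5, 100 mM NaCl, 5 mM MgCl2, 0.05 mg/mL saponin, with GDP and DTT. Started with [35S]GTPγS plus membrane, 60 min at room temperature, then filter harvest and scintillation counting. Binding expressed as % of 20 µM Sph-1-P response, blank-corrected, n = 2.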

[6] = biological target: Sphingosine 1-phosphate receptor 3 (Homo sapiens, UniProt Q99500); experiment: Agonist activity at human S1P3 receptor expressed in CHOK1 cell membranes by [35S]GTPgammaS binding assay; assay type: functional, CHO-K1; procedure, shortened: as §3
Homo sapiens = organism: Homo sapiens; experiment: Selectivity index, ratio of EC50 for human S1P3 receptor to EC50 for human S1P1 receptor
[7] = Cmax in rat at 1 mg/kg, po; assay type: ADME, organism-based; set-up: dose 1 mg/kg, route oral; settings: in vivo; procedure, shortened: as §2
[8] = AUC (0 to 48 hrs) in rat at 1 mg/kg, po; assay type: ADME, organism-based; set-up: time < 48 hr, dose 1 mg/kg, route oral; settings: plasma; procedure, shortened: as §2
[9] = Half life in rat at 1 mg/kg, po; assay type: ADME, organism-based; set-up: dose 1 mg/kg, route oral; settings: in vivo; procedure, shortened: as §2
[10] = Drug metabolism in rat plasma assessed as compound phosphorylation at 100 ug/ml at 37 degC after 3 hrs by HPLC method; assay type: ADME, cell-free; settings: read-out: Drug metabolism
Procedure, shortened: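 Rat whole blood, citrate-treated, spiked with compound from 100 µg/mL DMSO stock and held 3 h at 37 °C. Methanol quench, centrifugation twice at 4 °C, reversed-phase HPLC with CH3CN/0.1% TFA gradient. Phosphorylation given as ratio of HPLC peak areas of phosphate to remaining parent.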

Rattus norvegicus [11] = experiment: Drug level in Wistar Imamichi rat at 1 to 30 mg/kg, po; assay type: ADME, organism-based; set-up: dose 1-30 mg/kg, route oral; settings: in vivo
Rattus norvegicus [12] = experiment: Immunosuppressive activity in Lewis rat injected with WKAH/Hkm rat spleen cells assessed as inhibition of host versus graft reaction by measuring popliteal lymph nodes weight dosed orally at 1 mg/kg once daily for 4 successive days starting on day of spleen cell injection; assay type: functional; settings: route oral; procedure, shortened: as §1

Chain of Sphingosine 1-phosphate receptor 1 (P21453 whole entry): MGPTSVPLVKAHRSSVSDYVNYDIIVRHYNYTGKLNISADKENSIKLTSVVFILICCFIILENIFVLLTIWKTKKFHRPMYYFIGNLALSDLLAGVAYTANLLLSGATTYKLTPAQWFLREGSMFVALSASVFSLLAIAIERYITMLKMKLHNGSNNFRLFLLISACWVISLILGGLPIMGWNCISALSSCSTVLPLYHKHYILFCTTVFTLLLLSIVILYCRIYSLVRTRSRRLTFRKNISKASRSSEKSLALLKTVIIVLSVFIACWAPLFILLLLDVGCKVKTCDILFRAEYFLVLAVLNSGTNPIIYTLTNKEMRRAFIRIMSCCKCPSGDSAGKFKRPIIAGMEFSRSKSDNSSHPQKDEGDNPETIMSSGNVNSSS
Chain of Sphingosine 1-phosphate receptor 3 (Q99500 whole entry): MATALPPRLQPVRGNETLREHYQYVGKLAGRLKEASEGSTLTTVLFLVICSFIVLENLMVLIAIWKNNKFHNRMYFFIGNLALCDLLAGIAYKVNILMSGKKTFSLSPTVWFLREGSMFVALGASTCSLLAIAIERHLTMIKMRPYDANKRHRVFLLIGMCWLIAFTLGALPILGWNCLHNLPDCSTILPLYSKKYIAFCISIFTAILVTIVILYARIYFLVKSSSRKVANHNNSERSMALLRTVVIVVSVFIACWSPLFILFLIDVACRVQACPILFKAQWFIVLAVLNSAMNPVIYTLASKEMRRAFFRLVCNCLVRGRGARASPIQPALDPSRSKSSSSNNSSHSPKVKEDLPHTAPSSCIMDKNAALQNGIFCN

CCCCCCCCc1ccc(CCC(N)(CO)CO)cc1 [FINGOLIMOD]
Activity (Rattus norvegicus [1]): 21%
ED50 (Rattus norvegicus [2]): 0.33 mg/kg
half-life [3]: 32 h
remaining at 0.5 h [4]: 97%

CCc1cc(C(=O)CCCc2ccc(C)cc2)ccc1COC[C@@](C)(N)COP(=O)(O)O
EC50 [5]: 2.3 nM
EC50 [6]: 12000 nM
Ratio EC50 (Homo sapiens): 5220

Cc1ccc(CCCC(=O)c2ccc(COC[C@@](C)(N)COP(=O)(O)O)c(F)c2)cc1
EC50 [5]: 2.8 nM
EC50 [6]: 60 nM
Ratio EC50 (Homo sapiens): 21

Cc1ccc(CCCC(=O)c2ccc(COC[C@@](C)(N)COP(=O)(O)O)c(C)c2)cc1
EC50 [5]: 3 nM
EC50 [6]: 180 nM
Ratio EC50 (Homo sapiens): 60
Cmax [7]: 104 ng/mL
AUC(0-t) at 48 h [8]: 806 ng·h/mL
half-life [9]: 4.3 h
remaining at 0.5 h [4]: 92%

Cc1ccc(CCCC(=O)c2ccc(COC[C@@](C)(N)COP(=O)(O)O)c(Cl)c2)cc1
EC50 [5]: 4 nM
EC50 [6]: 220 nM
Ratio EC50 (Homo sapiens): 55
Cmax [7]: 97 ng/mL
AUC(0-t) at 48 h [8]: 658 ng·h/mL
half-life [9]: 4.6 h
remaining at 0.5 h [4]: 86%

Cc1ccc(CCCC(=O)c2cc(C)c(COC[C@@](C)(N)COP(=O)(O)O)cc2C)cc1
EC50 [5]: 6.5 nM
EC50 [6]: > 20000 nM
Ratio EC50 (Homo sapiens): > 3080

Cc1ccc(CCCC(=O)c2ccc(COC[C@@](C)(N)CO)c(C)c2)cc1.Cl
ED50 (Rattus norvegicus [2]): 0.43 mg/kg
metabolised at 3 h, 100 ug/ml [10]: 38.4%
Drug uptake (Rattus norvegicus [11]): Dose-dependent effect
Cmax [7]: 34 ng/mL
AUC(0-t) at 48 h [8]: 200 ng·h/mL
half-life [9]: 4.1 h
remaining at 0.5 h [4]: 36%

CCc1cc(C(=O)CCCc2ccc(C)cc2)ccc1COC[C@@](C)(N)CO
inhibition in vivo at 1 mg/kg (Rattus norvegicus [12]): 10%
metabolised at 3 h, 100 ug/ml [10]: 13.9%

Cc1ccc(CCCC(=O)c2ccc(COC[C@@](C)(N)CO)c(Cl)c2)cc1.Cl
ED50 (Rattus norvegicus [2]): 0.39 mg/kg
metabolised at 3 h, 100 ug/ml [10]: 83.8%
Drug uptake (Rattus norvegicus [11]): Dose-dependent effect
Cmax [7]: 18 ng/mL
AUC(0-t) at 48 h [8]: 144 ng·h/mL
half-life [9]: 4.6 h
remaining at 0.5 h [4]: 38%

Cc1ccc(CCCC(=O)c2cc(C)c(COC[C@@](C)(N)COP(=O)(O)O)c(C)c2)cc1
EC50 [5]: 2.2 nM
EC50 [6]: 340 nM
Ratio EC50 (Homo sapiens): 155

Cc1ccc(CCCC(=O)c2ccc(COC[C@@](C)(N)COP(=O)(O)O)cc2C)cc1
EC50 [5]: 19 nM
EC50 [6]: > 20000 nM
Ratio EC50 (Homo sapiens): > 1050

Cc1ccc(CCCC(=O)c2ccc(COC[C@@](C)(N)CO)cc2)cc1.Cl
Activity (Rattus norvegicus [1]): 39.5%
ED50 (Rattus norvegicus [2]): 0.27 mg/kg
half-life [3]: 7.8 h
metabolised at 3 h, 100 ug/ml [10]: 39.5%
Cmax [7]: 13 ng/mL
AUC(0-t) at 48 h [8]: 120 ng·h/mL
half-life [9]: 5.7 h
remaining at 0.5 h [4]: 51%

CCCCCCCCc1ccc(CC[C@](N)(CO)COP(=O)(O)O)cc1 [FTY720-P]
remaining at 0.5 h [4]: > 100%

Cc1ccc(CCCC(=O)c2cc(C)c(COC[C@@](C)(N)CO)cc2C)cc1
inhibition in vivo at 1 mg/kg (Rattus norvegicus [12]): 11%
metabolised at 3 h, 100 ug/ml [10]: 6%

Cc1ccc(CCCC(=O)c2ccc(COC[C@@](C)(N)COP(=O)(O)O)cc2)cc1
EC50 [5]: 7 nM
EC50 [6]: 200 nM
Ratio EC50 (Homo sapiens): 29
Cmax [7]: 72 ng/mL
AUC(0-t) at 48 h [8]: 799 ng·h/mL
half-life [9]: 7.8 h
remaining at 0.5 h [4]: 92%
